Legend:
[1] = target: Adrenergic receptor alpha-1 (Homo sapiens) (UniProt P35348+P25100+P35368); assay: Inhibition of adrenergic alpha1 receptor at 1 uM; type: protein assay
[2] = target: 5-hydroxytryptamine receptor 2A (Homo sapiens) (UniProt P28223); assay: Inhibition of 5HT2A receptor at 1 uM
[3] = target: Angiotensin-converting enzyme (Homo sapiens) (UniProt P12821); assay: Inhibition of ACE at 1 uM
[4] = Ratio of drug level in brain against plasma in rat by MBUA method after 5 min; type: ADME, organism-based; settings: brain and plasma
[5] = target: Neuronal acetylcholine receptor subunit alpha-7 (Rattus norvegicus) (UniProt Q05941); assay: Activity at alpha-7 nAChR in Sprague-Dawley rat hippocampal neurons assessed as induction of MLA-inhibited desensitizing inward current at 30 uM relative to (-)-nicotine; type: functional, tissue-based; set-up: scale not given: the % may be the effect or the level left; settings: Hippocampus
Method in brief: (§1)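 Rat hippocampal neurons were recorded by whole-cell patch clamp with rapid agonist application. Desensitizing inward currents were measured, and α7 mediation was tested with MLA (10 nM), n = 3.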

[6] = target: Endothelin-1 receptor (Homo sapiens) (UniProt P25101); assay: Inhibition of human ETA receptor at 1 uM
[7] = target: Endothelin-converting enzyme 1 (Homo sapiens) (UniProt P42892); assay: Inhibition of ECE at 1 uM
[8] = target: Prostaglandin G/H synthase 2 (Homo sapiens) (UniProt P35354); assay: Inhibition of COX2 at 1 uM
[9] = target: Soluble guanylate cyclase (Homo sapiens) (UniProt Q02153+O75343+P33402+Q02108); assay: Inhibition of stimulated guanylate cyclase at 1 uM; type: protein-complex assay
[10] = target: Histamine H2 receptor (Homo sapiens) (UniProt P25021); assay: Inhibition of histamine H2 receptor at 1 uM
[11] = target: Adenosine A2 receptor (Homo sapiens) (UniProt P29275+P29274); assay: Inhibition of adenosine A2 receptor at 1 uM; type: protein assay
[12] = target: Acetylcholinesterase (Homo sapiens) (UniProt P22303); assay: Inhibition of acetylcholinesterase at 1 uM
[13] = target: Epidermal growth factor receptor (Homo sapiens) (UniProt P00533); assay: Inhibition of EGFR at 1 uM
[14] = target: Muscarinic acetylcholine receptor M5 (Homo sapiens) (UniProt P08912); assay: Inhibition of M5 receptor at 1 uM
[15] = target: Delta-type opioid receptor (Homo sapiens) (UniProt P41143); assay: Inhibition of human delta opioid receptor at 1 uM
[16] = target: Type-1 angiotensin II receptor (Homo sapiens) (UniProt P30556); assay: Inhibition of AT1 receptor at 1 uM
[17] = target: Type-2 angiotensin II receptor (Homo sapiens) (UniProt P50052); assay: Inhibition of AT2 receptor at 1 uM
[18] = Metabolic stability in Sprague-Dawley rat liver microsomes after 1 hr; type: ADME, Microsome; settings: read-out: Stability
Method in brief: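 Rat liver microsomes incubated with compound, in vitro metabolism; read-out is percent of parent remaining at 1 h.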

[19] = target: Prostaglandin G/H synthase 1 (Homo sapiens) (UniProt P23219); assay: Inhibition of COX1 at 1 uM
[20] = target: Phosphodiesterase 1 (Homo sapiens) (UniProt P54750+Q01064+Q14123); assay: Inhibition of PDE1 at 1 uM; type: protein assay
[21] = target: Sodium-dependent dopamine transporter (Homo sapiens) (UniProt Q01959); assay: Inhibition of dopamine uptake at human DA transporter at 1 uM
[22] = target: D(1A) dopamine receptor (Homo sapiens) (UniProt P21728); assay: Inhibition of D1 receptor at 1 uM
[23] = target: MAO-B (Homo sapiens, UniProt P27338); assay: Inhibition of MAO-B at 1 uM
[24] = species: Homo sapiens; assay: Inhibition of Small conductance calcium-activated potassium channel at 1 uM
[25] = target: Sigma non-opioid intracellular receptor 1 (Homo sapiens) (UniProt Q99720); assay: Inhibition of sigma receptor at 1 uM
[26] = species: Homo sapiens; assay: Inhibition of ML1 receptor at 1 uM
[27] = target: Phosphodiesterase 4 (Homo sapiens) (UniProt P27815+Q08499+Q07343+Q08493); assay: Inhibition of PDE4 at 1 uM; type: protein assay
[28] = target: D(2) dopamine receptor (Homo sapiens) (UniProt P14416); assay: Inhibition of D2 receptor at 1 uM
[29] = target: Cannabinoid receptor 2 (Homo sapiens) (UniProt P34972); assay: Inhibition of CB2 receptor at 1 uM
[30] = target: Neuronal acetylcholine receptor subunit alpha-7 (Rattus norvegicus, UniProt Q05941); assay: Displacement of [3H]MLA from alpha-7 nAChR in Sprague-Dawley rat brain homogenates; type: tissue-based
Method in brief: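 Rat brain homogenate binding assay with [3H]MLA as radioligand. Values are the average of two or more experiments.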

[31] = target: Muscarinic acetylcholine receptor M1 (Homo sapiens) (UniProt P11229); assay: Inhibition of M1 receptor at 1 uM
[32] = target: Beta-2 adrenergic receptor (Homo sapiens) (UniProt P07550); assay: Inhibition of adrenergic beta-2 receptor at 1 uM
[33] = target: Protein kinase C (PKC) (Homo sapiens) (UniProt O94806+P41743+P17252+P05129+Q05655+P05771+Q05513+Q02156+P24723+Q15139+Q04759); assay: Inhibition of PKC at 1 uM; type: protein assay
[34] = target: Cholecystokinin receptor type A (Homo sapiens) (UniProt P32238); assay: Inhibition of CCK1 receptor at 1 uM
[35] = target: Serotonin 3 (5-HT3) receptor (Homo sapiens) (UniProt P46098+A5X5Y0+O95264+Q70Z44+Q8WXA8); assay: Inhibition of 5HT3 receptor at 1 uM; type: protein-complex assay
[36] = Half life in Sprague-Dawley rat liver microsome; type: ADME; settings: liver microsomes
[37] = target: 5-hydroxytryptamine receptor 2C (Homo sapiens) (UniProt P28335); assay: Inhibition of 5HT2C receptor at 1 uM
[38] = target: Neuronal acetylcholine receptor subunit alpha-7 (Rattus norvegicus) (UniProt Q05941); assay: Activity at alpha7 nAChR in Sprague-Dawley rat hippocampal neurons assessed as induction of MLA-inhibited desensitizing inward current at 0.3 uM relative to (-)-nicotine; type: functional, tissue-based; set-up: scale not given: the % may be the effect or the level left; settings: Hippocampus; method in brief: as §1
[39] = species: Homo sapiens; assay: Inhibition of GABA receptor at 1 uM
[40] = system: Rattus norvegicus; assay: Reversal of amphetamine-induced gating deficit in Sprague-Dawley at 10 mg/kg, iv; type: functional
Method in brief: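 Anesthetised rats; d-amphetamine 1 mg/kg iv given to disrupt auditory gating recorded in the hippocampal CA3 region (conditioning vs test responses, analogous to human P50). Agonist given iv afterwards; read-out is % gating versus amphetamine-alone. The 10 mg/kg dose was run as a separate experiment. Brain drug levels were measured after the iv doses.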

[41] = target: Adenosine receptor A3 (Homo sapiens) (UniProt P0DMS8); assay: Inhibition of adenosine A3 receptor at 1 uM
[42] = target: cGMP-dependent 3',5'-cyclic phosphodiesterase (Homo sapiens) (UniProt O00408); assay: Inhibition of PDE2 at 1 uM

Chain of Neuronal acetylcholine receptor subunit alpha-7 (Rattus norvegicus) (Q05941 whole entry): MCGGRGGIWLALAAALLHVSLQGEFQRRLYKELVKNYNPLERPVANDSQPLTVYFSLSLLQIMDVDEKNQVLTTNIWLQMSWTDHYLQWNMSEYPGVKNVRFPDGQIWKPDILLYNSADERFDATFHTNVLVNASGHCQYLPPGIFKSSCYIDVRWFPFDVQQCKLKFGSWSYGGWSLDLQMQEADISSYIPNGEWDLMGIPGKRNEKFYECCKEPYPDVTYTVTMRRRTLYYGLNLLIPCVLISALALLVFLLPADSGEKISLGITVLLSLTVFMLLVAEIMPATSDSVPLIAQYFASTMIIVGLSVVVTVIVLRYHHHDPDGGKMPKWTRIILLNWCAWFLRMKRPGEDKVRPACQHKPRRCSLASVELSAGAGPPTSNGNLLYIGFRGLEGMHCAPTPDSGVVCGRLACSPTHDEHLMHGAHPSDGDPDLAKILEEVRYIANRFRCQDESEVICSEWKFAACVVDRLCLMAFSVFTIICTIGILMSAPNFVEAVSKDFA
Chain of Endothelin-1 receptor (Homo sapiens) (P25101 whole entry): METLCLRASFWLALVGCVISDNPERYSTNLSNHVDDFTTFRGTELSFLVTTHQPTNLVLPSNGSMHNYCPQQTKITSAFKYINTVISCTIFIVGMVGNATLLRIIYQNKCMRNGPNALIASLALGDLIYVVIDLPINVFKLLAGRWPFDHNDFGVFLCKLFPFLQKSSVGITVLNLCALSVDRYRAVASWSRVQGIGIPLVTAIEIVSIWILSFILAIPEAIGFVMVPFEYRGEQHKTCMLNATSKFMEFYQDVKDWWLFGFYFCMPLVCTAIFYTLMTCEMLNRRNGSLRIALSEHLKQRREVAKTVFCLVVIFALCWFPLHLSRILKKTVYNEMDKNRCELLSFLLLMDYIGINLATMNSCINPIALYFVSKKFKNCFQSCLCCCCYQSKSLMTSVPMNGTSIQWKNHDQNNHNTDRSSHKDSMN
Chain of Prostaglandin G/H synthase 2 (Homo sapiens) (P35354 whole entry): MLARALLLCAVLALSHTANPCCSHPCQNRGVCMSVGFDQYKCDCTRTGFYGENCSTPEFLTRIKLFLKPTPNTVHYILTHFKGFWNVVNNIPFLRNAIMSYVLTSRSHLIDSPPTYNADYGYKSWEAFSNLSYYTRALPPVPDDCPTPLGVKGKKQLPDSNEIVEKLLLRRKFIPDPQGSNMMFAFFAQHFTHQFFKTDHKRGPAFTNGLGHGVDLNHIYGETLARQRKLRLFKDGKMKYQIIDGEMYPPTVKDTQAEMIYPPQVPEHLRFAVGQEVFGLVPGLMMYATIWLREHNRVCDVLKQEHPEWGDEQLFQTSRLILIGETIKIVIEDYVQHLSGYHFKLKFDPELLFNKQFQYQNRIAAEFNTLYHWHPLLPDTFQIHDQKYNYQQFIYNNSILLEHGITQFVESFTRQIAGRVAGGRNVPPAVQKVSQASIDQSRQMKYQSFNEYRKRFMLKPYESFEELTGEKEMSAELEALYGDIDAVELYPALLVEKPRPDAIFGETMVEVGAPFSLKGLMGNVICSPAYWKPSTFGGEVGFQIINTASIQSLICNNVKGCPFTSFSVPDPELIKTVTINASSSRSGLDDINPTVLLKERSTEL
Chain of Acetylcholinesterase (Homo sapiens) (P22303 whole entry): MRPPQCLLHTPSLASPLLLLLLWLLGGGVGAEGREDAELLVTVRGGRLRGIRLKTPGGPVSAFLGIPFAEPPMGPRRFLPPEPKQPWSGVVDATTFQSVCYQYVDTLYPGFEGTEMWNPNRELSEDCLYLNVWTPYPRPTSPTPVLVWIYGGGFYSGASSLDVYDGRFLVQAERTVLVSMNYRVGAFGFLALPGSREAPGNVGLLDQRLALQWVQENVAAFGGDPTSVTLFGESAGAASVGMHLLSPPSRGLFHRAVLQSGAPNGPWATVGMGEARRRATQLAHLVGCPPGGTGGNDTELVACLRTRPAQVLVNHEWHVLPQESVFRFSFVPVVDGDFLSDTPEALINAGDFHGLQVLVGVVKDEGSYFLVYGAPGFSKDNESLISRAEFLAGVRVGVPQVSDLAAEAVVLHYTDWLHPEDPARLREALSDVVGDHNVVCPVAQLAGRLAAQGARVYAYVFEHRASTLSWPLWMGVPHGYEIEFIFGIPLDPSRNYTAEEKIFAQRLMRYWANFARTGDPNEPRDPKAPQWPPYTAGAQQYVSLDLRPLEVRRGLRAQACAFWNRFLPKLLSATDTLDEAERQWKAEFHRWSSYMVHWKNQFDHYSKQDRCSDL
Chain of Sodium-dependent dopamine transporter (Homo sapiens) (Q01959 whole entry): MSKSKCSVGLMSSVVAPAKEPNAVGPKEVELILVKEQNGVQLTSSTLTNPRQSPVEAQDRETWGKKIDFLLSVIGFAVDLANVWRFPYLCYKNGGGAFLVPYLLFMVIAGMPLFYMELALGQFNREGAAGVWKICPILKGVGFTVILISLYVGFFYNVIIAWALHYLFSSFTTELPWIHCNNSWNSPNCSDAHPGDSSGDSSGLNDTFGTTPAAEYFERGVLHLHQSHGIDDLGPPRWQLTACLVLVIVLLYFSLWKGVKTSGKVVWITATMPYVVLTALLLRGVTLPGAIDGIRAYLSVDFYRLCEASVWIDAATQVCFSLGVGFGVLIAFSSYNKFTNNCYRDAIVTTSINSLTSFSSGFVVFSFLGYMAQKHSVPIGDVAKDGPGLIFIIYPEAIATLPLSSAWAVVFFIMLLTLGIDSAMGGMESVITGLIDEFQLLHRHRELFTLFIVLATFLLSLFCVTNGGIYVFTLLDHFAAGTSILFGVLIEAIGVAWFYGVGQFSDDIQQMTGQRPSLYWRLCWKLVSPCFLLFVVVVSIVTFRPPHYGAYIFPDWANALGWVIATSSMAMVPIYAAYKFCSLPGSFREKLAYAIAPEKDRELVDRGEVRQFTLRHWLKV
Chain of Beta-2 adrenergic receptor (Homo sapiens) (P07550 whole entry, looked up): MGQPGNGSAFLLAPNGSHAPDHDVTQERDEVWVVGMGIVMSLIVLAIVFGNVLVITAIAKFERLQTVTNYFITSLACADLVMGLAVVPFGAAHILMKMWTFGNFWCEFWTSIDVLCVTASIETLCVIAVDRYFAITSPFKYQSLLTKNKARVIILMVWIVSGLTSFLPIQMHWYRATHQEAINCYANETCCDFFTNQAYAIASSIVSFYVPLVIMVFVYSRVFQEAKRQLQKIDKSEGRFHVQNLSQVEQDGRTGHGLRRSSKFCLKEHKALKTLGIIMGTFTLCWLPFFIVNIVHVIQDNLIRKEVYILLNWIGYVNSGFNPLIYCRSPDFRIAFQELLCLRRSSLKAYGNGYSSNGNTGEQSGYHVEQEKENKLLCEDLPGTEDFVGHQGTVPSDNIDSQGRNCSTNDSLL
Chain of Muscarinic acetylcholine receptor M1 (Homo sapiens) (P11229 whole entry): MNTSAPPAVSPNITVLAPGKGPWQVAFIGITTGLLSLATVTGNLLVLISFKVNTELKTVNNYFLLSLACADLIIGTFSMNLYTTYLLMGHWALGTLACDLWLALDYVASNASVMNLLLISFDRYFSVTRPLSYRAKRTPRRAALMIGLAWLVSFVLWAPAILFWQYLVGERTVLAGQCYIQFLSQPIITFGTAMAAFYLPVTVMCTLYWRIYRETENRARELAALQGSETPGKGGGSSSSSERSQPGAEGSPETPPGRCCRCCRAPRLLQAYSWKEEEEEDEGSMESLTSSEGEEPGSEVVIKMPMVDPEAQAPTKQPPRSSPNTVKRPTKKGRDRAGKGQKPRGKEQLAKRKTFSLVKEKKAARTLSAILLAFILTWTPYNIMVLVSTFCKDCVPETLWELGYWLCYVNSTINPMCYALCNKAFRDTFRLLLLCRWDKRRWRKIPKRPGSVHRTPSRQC
Chain of Muscarinic acetylcholine receptor M5 (Homo sapiens) (P08912 whole entry): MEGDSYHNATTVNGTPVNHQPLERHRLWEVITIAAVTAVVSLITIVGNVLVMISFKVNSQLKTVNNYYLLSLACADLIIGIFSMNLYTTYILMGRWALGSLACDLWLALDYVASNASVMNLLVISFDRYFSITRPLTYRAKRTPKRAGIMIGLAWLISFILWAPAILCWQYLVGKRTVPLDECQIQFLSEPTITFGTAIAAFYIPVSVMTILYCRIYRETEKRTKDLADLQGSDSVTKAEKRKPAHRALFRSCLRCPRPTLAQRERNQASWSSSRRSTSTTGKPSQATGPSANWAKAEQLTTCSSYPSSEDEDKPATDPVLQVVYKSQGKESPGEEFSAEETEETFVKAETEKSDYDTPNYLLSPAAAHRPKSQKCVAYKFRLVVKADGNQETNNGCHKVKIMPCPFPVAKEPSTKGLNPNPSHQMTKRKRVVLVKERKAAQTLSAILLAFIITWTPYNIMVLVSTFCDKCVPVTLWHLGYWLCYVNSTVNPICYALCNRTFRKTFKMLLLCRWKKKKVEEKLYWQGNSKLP
Chain of Histamine H2 receptor (Homo sapiens) (P25021 whole entry): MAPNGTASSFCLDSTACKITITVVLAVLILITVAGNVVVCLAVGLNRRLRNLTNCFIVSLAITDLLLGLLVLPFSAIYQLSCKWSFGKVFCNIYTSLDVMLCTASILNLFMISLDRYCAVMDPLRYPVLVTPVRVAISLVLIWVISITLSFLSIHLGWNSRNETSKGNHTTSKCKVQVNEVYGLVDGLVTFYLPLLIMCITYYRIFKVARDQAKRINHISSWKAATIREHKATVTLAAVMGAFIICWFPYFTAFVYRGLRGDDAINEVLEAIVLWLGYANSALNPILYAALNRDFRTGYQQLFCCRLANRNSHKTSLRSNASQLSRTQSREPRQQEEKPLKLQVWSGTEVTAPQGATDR
Chain of Neuronal acetylcholine receptor subunit alpha-7 (Q05941 whole entry): as the sequence (Q05941 whole entry) above
Chain of Adenosine receptor A3 (Homo sapiens) (P0DMS8 whole entry): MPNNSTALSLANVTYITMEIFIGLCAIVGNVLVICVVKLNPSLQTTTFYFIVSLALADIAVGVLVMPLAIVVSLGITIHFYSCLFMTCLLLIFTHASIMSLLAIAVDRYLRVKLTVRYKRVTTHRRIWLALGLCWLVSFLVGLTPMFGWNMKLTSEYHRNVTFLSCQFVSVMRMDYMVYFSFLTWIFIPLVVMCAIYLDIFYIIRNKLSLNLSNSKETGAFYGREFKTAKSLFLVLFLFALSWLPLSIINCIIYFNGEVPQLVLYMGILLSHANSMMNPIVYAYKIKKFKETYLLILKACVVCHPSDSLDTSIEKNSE

`O=C(N[C@H]1CN2CCC1CC2)c1cc2ccoc2cn1` [PHA-543613] showed an inhibition [1] of less than 10%, an inhibition [2] of less than 10% and an inhibition [3] of less than 10%. The Kp at 5 min [4] was 1.5, the Activity [5] was 220% and the inhibition [6] was less than 10%. It also gave an inhibition [7] of less than 10%, an inhibition [8] of 14% and an inhibition [9] of less than 10%. For the same molecule, the inhibition [10] was less than 10%, the inhibition [11] was less than 10% and the inhibition [12] was less than 10%. The inhibition [13] was less than 10%, the inhibition [14] was less than 10% and the inhibition [15] was 14%. For the same molecule, the inhibition [16] was 16%, the inhibition [17] was less than 10% and the remaining at 1 h [18] was 55%. It also gave an inhibition [19] of less than 10%, an inhibition [20] of less than 10% and an inhibition [21] of less than 10%. The inhibition [22] was less than 10%, the inhibition at 1 µM [23] was less than 10% and the inhibition [24] was less than 10%. For the same molecule, the inhibition [25] was less than 10%, the inhibition [26] was 11% and the inhibition [27] was less than 10%. For the same molecule, the inhibition [28] was less than 10%, the inhibition [29] was less than 10% and the Ki [30] was 8.8 nM. The inhibition [31] was 16%, the inhibition [32] was less than 10% and the inhibition [33] was 18%. For the same molecule, the inhibition [34] was less than 10%, the inhibition [35] was 67% and the half-life [36] was 40 min. The inhibition [37] was less than 10%, the Activity [38] was 34% and the inhibition [39] was less than 10%. The Activity [40] was 51%, the inhibition [41] was 12% and the inhibition [42] was 25%.
